29 compounds from ChEMBL document CHEMBL1128326, “N-acylated alpha-amino acids as novel oral delivery agents for proteins” (1995) can be followed below.

The first assay concerns Rattus norvegicus. The assay is described as follows: The compound was tested for oral delivery of calcitonin, activity is measured as reduction in serum calcium levels at 400 mg/kg and dose of calcitotin is 10 ug/kg. In kind it is functional.
Conditions: not given
The gist of the method:
(§1)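 Male Sprague-Dawley rats (125–150 g; groups of 6–7) were anesthetized with ketamine 44 mg/kg plus thiazine 0.5 mg/kg. They were given an aqueous pH 7.2 solution of compound with salmon calcitonin (400 mg/kg and 10 μg/kg) by oral gavage at 2 mL/kg. Control groups received calcitonin alone or compound alone. Tail-artery blood was sampled serially, and serum calcium was measured with a kit; results are % decrease, mean ± SE.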
With `CC(C)C[C@H](NC(=O)c1ccccc1[N+](=O)[O-])C(=O)O`, the “Ca2+ reduction” value is -6.61.

Turning to `CC(C)C[C@H](NC(=O)c1ccc([N+](=O)[O-])cc1)C(=O)O`, the “Ca2+ reduction” value was -11.8. The same measure, in the same setting: for `CC(C)C[C@@H](NC(=O)C1CCCCC1)C(=O)O` the value was -18.32. Still for that read-out and setting: then `CC(C)C[C@H](NC(=O)C1CCCC(C)C1)C(=O)O` (stereo partly drawn), with -13.69; and `CC(C)C[C@H](NC(=O)C1CCC(C)CC1)C(=O)O` (stereo partly drawn), with -15.52. Same read-out and setting: for `CC(C)C[C@H](NC(=O)C1CCCCC1)C(=O)O` the value was -21.82.

Regarding `CC(C)C[C@H](NC(=O)C1CCCCC1)C(=O)O.N=C(N)NCCC[C@H](NC(=O)C1CCCCC1)C(=O)O.O=C(N[C@@H](Cc1ccc(O)cc1)C(=O)O)C1CCCCC1`, the “Ca2+ reduction” value was -33.9. Still for that read-out and setting: then `CC(C)C[C@H](NC(=O)c1ccccc1)C(=O)O`, with -12.9; and `CC(C)C[C@H](NC(=O)c1cccc([N+](=O)[O-])c1)C(=O)O`, with -14.5; and `CC(C)C[C@H](NC(=O)C1CCCCCC1)C(=O)O`, with -19.76.

Take `CC(C)C[C@H](NC(=O)CCC1CCCCC1)C(=O)O`: the “Ca2+ reduction” value is recorded as -14.97.

Regarding `CC(C)C[C@H](NC(=O)C1CCCCC1C)C(=O)O` (stereo partly drawn), the “Ca2+ reduction” value is -18.27.

Another assay deals with Serine protease 1 (Homo sapiens) (UniProt P07477). As to the kind of experiment: The compound was tested for inhibitory activity against trypsin at 10 mg/mL.
Serine protease 1 (Homo sapiens), sequence (P07477 whole entry): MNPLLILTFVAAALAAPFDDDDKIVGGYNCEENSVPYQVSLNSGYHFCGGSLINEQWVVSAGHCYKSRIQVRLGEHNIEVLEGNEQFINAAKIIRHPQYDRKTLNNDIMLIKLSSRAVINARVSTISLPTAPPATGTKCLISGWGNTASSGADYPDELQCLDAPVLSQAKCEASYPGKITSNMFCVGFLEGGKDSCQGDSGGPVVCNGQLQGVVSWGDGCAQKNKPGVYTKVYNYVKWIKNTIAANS
Conditions: not given
In a few lines: (§2)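 Trypsin activity was taken from USP pancreatin at 1 mg/mL final, in 50 mM potassium phosphate pH 7.6 at 37 °C. Test compound was preincubated with enzyme for 10 min. The reaction was started with N-benzoyl-L-arginine p-nitroanilide (300 μM final), and p-nitroaniline formation was followed at 400 nm over 12 min. Percent inhibition was calculated at 12 min from reaction rates versus compound-free controls.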
By inhibition is commonly meant the percentage by which the read-out fell short of the control. In the case of `CC(C)C[C@H](NC(=O)C1CCCCC1)C(=O)O`, the inhibition was 39%.

For the next assay, the species on record is Rattus norvegicus. As to the kind of experiment: The compound was tested for oral delivery of interferon-alpha in rats.
Conditions: not given
`O=C(N[C@H](C(=O)O)c1ccccc1)C1CCCCC1` came in with an Amount delivered of 3808 pg/mL.

A further assay has as its system Rattus norvegicus. As to the kind of experiment: The compound was tested for oral delivery of interferon-alpha in rats.(compound dose=400 mg/kg; inf-alpha dose= 500 ug/kg).
Conditions: not given
Take `O=C(N[C@H](C(=O)O)c1ccccc1)C1CCCCC1`: the Amount delivered was 2598 pg/mL.

A further assay addresses Serine protease 1 (Homo sapiens) (UniProt P07477). The assay is described as follows: The compound was tested for inhibitory activity against trypsin, activity is expressed as %inhibition. The settings on record: concentration not given here. In a few lines: as §2
`O=C(N[C@H](C(=O)O)c1ccccc1)C1CCCCC1`: the inhibition was 44%.

The test system of another assay is Rattus norvegicus. As to the kind of experiment: The compound was tested for oral delivery of interferon-alpha in rats.(compound dose=800 mg/kg; inf-alpha dose= 1 mg/kg).
Conditions: not given
Turning to `NCCCC[C@H](NC(=O)C1CCCCC1)C(=O)O`, the Amount delivered stood at 3340 pg/mL. Same read-out and setting: for `O=C(N[C@H](C(=O)O)c1ccccc1)c1ccccc1O` the value was 757 pg/mL; for `O=C(CCC1CCCCC1)N[C@H](C(=O)O)c1ccccc1`, 3026 pg/mL; for `O=C(N[C@@H](Cc1ccc(O)cc1)C(=O)O)C1CCCCC1`, 3422 pg/mL. On the same count and under the same terms, for `O=C(N[C@@H](Cc1ccccc1)C(=O)O)C1CCCCC1` the value was 611 pg/mL. Take `O=C(N[C@H](C(=O)O)c1ccccc1)C1CCCC1`: the Amount delivered came to 4707 pg/mL. `O=C(CC1CCCCC1)N[C@H](C(=O)O)c1ccccc1` had an Amount delivered of 6401 pg/mL. Take `NC(=O)NCCC[C@H](NC(=O)C1CCCCC1)C(=O)O`: the Amount delivered is 1922 pg/mL. The compound `O=C(N[C@H](C(=O)O)c1ccccc1)c1ccccc1` registered an Amount delivered of 8427 pg/mL. `N=C(N)NCCC[C@H](NC(=O)C1CCCCC1)C(=O)O` returned an Amount delivered of 2107 pg/mL.

In the case of `O=C(N[C@H](C(=O)O)c1ccccc1)C1CCCCCC1`, the Amount delivered amounted to 4066 pg/mL.

`CCC(C)[C@H](NC(=O)C1CCCCC1)C(=O)O` (stereo partly drawn) yielded an Amount delivered of 340 pg/mL.

The test system of another assay is Rattus norvegicus. The assay is described as follows: The compound was tested for oral delivery of interferon-alpha in rats.(compound dose=400 mg/kg; inf-alpha dose= 250 ug/kg).
Conditions: not given
In turn, `O=C(N[C@H](C(=O)O)c1ccccc1)C1CCCCC1` yielded an Amount delivered of 434 pg/mL.

The species named for another assay is Rattus norvegicus. The assay is described as follows: The compound was tested for oral delivery of calcitonin, activity is measured as reduction in serum calcium levels. In kind it is functional. Also on record: unit not given beside the values.
Conditions: not given
In a few lines: as §1
Consider `COc1cccc(C(=O)N[C@@H](CC(C)C)C(=O)O)c1`, for which the “Ca2+ reduction” value is listed as -7.9. For the compound `CC(C)C[C@H](NC(=O)C1CC1)C(=O)O`, the “Ca2+ reduction” value is recorded as -3.87. On to `CC(C)C[C@H](NC(=O)C1CCCCC1C(=O)O)C(=O)O` (stereo partly drawn), for which the “Ca2+ reduction” value is given as -10.47. On the same count and under the same terms, for `CC(C)C[C@H](NC(=O)C1CCCC1)C(=O)O` the value was -6.28.
